Assay results published in PMC6851555 (Diabetes, Obesity & Metabolism, 2019).

Key:
[1] = molecular target: T1, PPARγ ligand-binding domain (LBD) (Homo sapiens, UniProt P37231); assay: PPARγLBD-Gal4-luciferase reporter transactivation assay; type: cell-based; settings: 20 μmol/L GW9662, 10 μmol/L YR4-42; Figure 1H
T1 sequence (P37231 204-505): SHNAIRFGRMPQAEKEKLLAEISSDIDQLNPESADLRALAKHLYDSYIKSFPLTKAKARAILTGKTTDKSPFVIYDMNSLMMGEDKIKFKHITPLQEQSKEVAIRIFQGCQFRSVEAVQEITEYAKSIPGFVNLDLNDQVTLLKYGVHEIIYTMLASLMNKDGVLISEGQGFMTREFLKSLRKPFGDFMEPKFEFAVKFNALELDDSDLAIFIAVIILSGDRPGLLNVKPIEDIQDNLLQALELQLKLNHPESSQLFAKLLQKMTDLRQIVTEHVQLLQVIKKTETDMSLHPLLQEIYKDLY

DIO-C57BL/6J mice = assay: In vivo pharmacological evaluation in diet-induced obese mice; parameters: species or system mouse; settings: YR4-42 50 mg/kg
Method in brief: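 Male C57BL/6J mice (6 weeks old) on 60%-fat diet for 10 weeks, continued throughout; 16-week-old DIO mice randomised, n = 12/group, gavaged 38 days with 0.5% CMC-Na vehicle, pioglitazone 25 mg/kg or test compound 50 mg/kg; chow-fed vehicle controls. Body weight every 2 days; insulin tolerance test day 14 (AUC); day 38 liver weighed, TG/TC/FFA by kits normalised to tissue weight; mean ± SEM.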

Compound	effect of antagonist on PPARγ transactivation induced by YR4-42 [1]	hepatic TG, total cholesterol and FFA (DIO-C57BL/6J mice; 38th day, pioglitazone 25 mg/kg oral, Figure 3K-M)	body weight of DIO mice (DIO-C57BL/6J mice; oral gavage 38 days, pioglitazone 25 mg/kg, Figure 3A,B)
O=C(Nc1ccccc1)c1cc([N+](=O)[O-])ccc1Cl [GW9662]	inhibited		
CCc1ccc(CCOc2ccc(CC3SC(=O)NC3=O)cc2)nc1 (stereo not drawn) [pioglitazone]		increased	further enhanced weight gain
